Laboratory results published in PubChem BioAssay.
Records with an inconclusive call do not appear.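 How the source made its calls, unless noted: active means viability increase at or above a cutoff of the median across tested compounds plus 3 SD (cut at about 8.5% in these data, passing the limit was not always enough); inconclusive means some gains above the cutoff, reason not given; inactive means the rest.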

What was measured:
[1] = OD615 S. cerevisiae growth inhibition, permissive medium, pilot counter-assay, permissive growth control for S. cerevisiae lifespan shortening project (AID 705;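 active means growth inhibition above 25% in both replicates, a cutoff set 3 SD above the mean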); details: OD615, 24 h, at 10 µM, stronger effect = higher value
Outline: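 System: Engineered DeaD yeast | Buffer or medium: SC raffinose/galactose permissive medium | Incubation: Cells pre-grown 4 h, then 24 h compound exposure, 30 °C humidified | Measured by: Absorbance (optical density) at 615 nm | Read-out: Reduction in yeast growth (OD615)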

[2] = Restrictive medium S. cerevisiae growth inhibition, OD615, pilot screen of yeast lifespan reduction project, restrictive growth control (AID 706;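 active means growth inhibition above a set limit, 3 SD over mean compound inhibition, in both replicates, cut at about 43% in these data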;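 further: modified DeaD lifespan yeast strain shifted to restrictive glucose medium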); details: OD615, 48 h, at 10 µM, stronger effect = higher value
Outline: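 Material: modified S. cerevisiae; Medium: glucose-based CSMM-D restrictive medium; Compound dosing: one concentration, 10 µM final, 0.25% DMSO; Incubation: 48 h compound exposure at 30 °C; Measured by: OD615.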

[3] = viability gain of MRP-1-high H69AR cells under doxorubicin, pilot screen, MRP-1 activator project, CellTiter-Glo, duplicate (AID 807); details: H69AR viability with doxorubicin, CellTiter-Glo luminescence; at 10 µM; stronger effect = higher value;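 further: compound pretreatment 18-22 h then 72 h combined with doxorubicin; 0% = doxorubicin alone and 100% = vehicle without doxorubicin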
[4] = growth suppression of beta-catenin knockout HCT116, pilot screen, human colon tumor cells (AID 823;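 active means cell viability at or below a set limit in both duplicate runs, the limit being the all-compound median minus 4 SD, cut at about 23% in these data, passing the limit was not always enough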;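 further: 0% = wells killed by 20 µM Hyamine and 100% = untreated DMSO cell wells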); details: CellTiter-Glo, 60 h, at 10 µM, stronger effect = lower value
[5] = growth suppression of PTEN-deleted HCT116, pilot screen, cell-based, HCT116 clonal line, CellTiter-Glo (AID 824;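 active means viability at or below 27.92% in each of two runs, the all-compound median minus 4 SD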;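 further: 0% = 20 µM Hyamine control and 100% = vehicle cell control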); details: 60 h, at 10 µM, stronger effect = lower value
[6] = inhibitors of the yeast RAM network, pilot screen, dse1pr::URA3 reporter, 5-FOA selection (AID 869;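 active means inhibition over a set limit, the all-compound mean plus 3 SD, in both replicate runs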;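 further: 0% = DMSO wells with no growth and 100% = 10 µM 1-NA-PP1 with full growth; RAM network block rescues cells from 5-FOA so hits raise OD615 growth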); details: S. cerevisiae dse1pr::URA3 5-FOA growth, OD615, 2 d; at 10 µM; stronger effect = higher value; strain carries analog-sensitive mutant Cbk1 kinase
[7] = RAM signaling pathway blockade in yeast – S. cerevisiae, Pdr1DBD-CYC8 efflux-inhibited sensitized strain, primary screen (AID 1298;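 active means RAM network inhibition above 8.4% in each of two replicates, 3 SD over the compound average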;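 further: 0% = DMSO untreated cells without growth and 100% = 10 µM 1-NA-PP1 full growth; higher means more yeast growth rescued from 5-FOA killing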); details: S. cerevisiae cbk1-as DSE1-URA3 strain, 5-FOA growth OD615, 2 d; at 50 µM; stronger effect = higher value

O=C(c1ccc(CS(=O)(=O)c2ccc(Br)cc2)o1)N1CCN(c2ccccn2)CC1
inactive: growth inhibition [1] -5.91% | growth inhibition [2] -14.9% | viability increase [3] -3.76% | viability [4] 98.8% | viability [5] 84.4% | inhibition [6] 1.34% | RAM network inhibition [7] 4.8%

Cc1nn(Cc2c(Cl)cccc2Cl)c(C)c1NC(=O)c1cc(C(C)C)on1
inactive: growth inhibition [1] -10.6% | growth inhibition [2] 0.6% | viability increase [3] -1.33% | viability [4] 74.2% | viability [5] 62.9% | inhibition [6] 2.81% | RAM network inhibition [7] 2.56%

CC(C)NS(=O)(=O)c1ccc(CCC(=O)NCc2cccnc2)cc1
inactive: growth inhibition [1] 2.32% | growth inhibition [2] -6.38% | viability increase [3] -0.9% | viability [4] 88% | viability [5] 92.5% | inhibition [6] 1.33% | RAM network inhibition [7] 1.08%

N#Cc1nc(COc2cccc(Cl)c2)oc1NCc1ccco1
inactive: growth inhibition [1] -14% | growth inhibition [2] 3.77% | viability increase [3] -2.87% | viability [4] 89% | viability [5] 89.4% | inhibition [6] 1.65% | RAM network inhibition [7] 7.41%

Cc1ccc2[nH]c(=O)c3cc(C(=O)N(C)Cc4ccco4)sc3c2c1
inactive: growth inhibition [1] -11.6% | growth inhibition [2] -4.44% | viability increase [3] -5.5% | viability [4] 71.4% | viability [5] 67.5% | inhibition [6] -0.255% | RAM network inhibition [7] -1.79%

Cc1nn(C)c(C)c1S(=O)(=O)N(CC(=O)NCc1cccs1)c1ccc(C(C)C)cc1
inactive: growth inhibition [1] -16.9% | growth inhibition [2] -13.5% | viability increase [3] -3.06% | viability [4] 99% | viability [5] 87.5% | inhibition [6] 2.2% | RAM network inhibition [7] 8.44%

COc1cccc(-n2nnc3c(=O)n(Cc4cccc(C)c4)cnc32)c1
inactive: growth inhibition [1] -8.22% | growth inhibition [2] -5.66% | viability increase [3] 0.31% | viability [4] 104% | viability [5] 89.7% | inhibition [6] 0.335% | RAM network inhibition [7] 5.49%

COCCCNC(=O)CN(c1ccc(Cl)c(Cl)c1)S(C)(=O)=O
inactive: growth inhibition [1] 0.93% | growth inhibition [2] -7.01% | viability increase [3] -1.44% | viability [4] 99.4% | viability [5] 101% | inhibition [6] 0.96% | RAM network inhibition [7] -0.77%

O=c1oc2c3c4c(cc2c2c1CCC2)OCCN4CCC3
inactive: growth inhibition [1] -8.18% | growth inhibition [2] -0.795% | viability increase [3] -7.31% | viability [4] 58.3% | viability [5] 67.3% | inhibition [6] 0.055% | RAM network inhibition [7] 5.48%

CCCCCn1c(SCC(=O)OC)nc2c1c(=O)[nH]c(=O)n2C
inactive: growth inhibition [1] -16.6% | growth inhibition [2] -10.6% | viability increase [3] -0.86% | viability [4] 103% | viability [5] 102% | inhibition [6] 1.29% | RAM network inhibition [7] 0.79%

CCN(CC)c1ccc(NS(=O)(=O)c2ccc3c(c2)oc(=O)n3C)c(C)c1
inactive: growth inhibition [1] -8.04% | growth inhibition [2] -10.8% | viability increase [3] -2.73% | viability [4] 83.2% | viability [5] 72.6% | inhibition [6] 1.33% | RAM network inhibition [7] -0.57%

COC(=O)c1ccccc1Nc1cc(C)nc2nc(C)nn12
inactive: growth inhibition [1] -5.25% | growth inhibition [2] 0.455% | viability increase [3] -3.74% | viability [4] 105% | viability [5] 115% | inhibition [6] -0.315% | RAM network inhibition [7] 1.72%

CC(Oc1ccc(Cl)cc1Cl)c1nc(-c2ccccn2)no1 (stereo unspecified)
inactive: growth inhibition [1] -3.06% | growth inhibition [2] 5.3% | viability increase [3] 1.23% | viability [4] 99.1% | viability [5] 87.7% | inhibition [6] 0.375% | RAM network inhibition [7] 2.34%

Cc1cccc(-n2ncc3c(N(C)C4CCCCC4)ncnc32)c1
inactive: growth inhibition [1] 4.55% | growth inhibition [2] 23% | viability increase [3] 2.07% | viability [4] 84.7% | viability [5] 85.8% | inhibition [6] -1.19% | RAM network inhibition [7] 3.02%

CCOC(=O)c1ccc(NC(=O)C(C)N2C(=O)c3ccccc3C2=O)cc1 (stereo unspecified)
inactive: growth inhibition [1] -13.1% | growth inhibition [2] -21.9% | viability increase [3] 0.15% | viability [4] 104% | viability [5] 100% | inhibition [6] 0.645% | RAM network inhibition [7] 4.7%

CNc1oc(C)nc1S(=O)(=O)c1ccccc1
inactive: growth inhibition [1] -13.1% | growth inhibition [2] -7.71% | viability increase [3] -0.15% | viability [4] 99.9% | viability [5] 98.1% | inhibition [6] 1.98% | RAM network inhibition [7] 0.25%

COc1ccc(CNC(=O)CS(=O)Cc2nc(-c3ccccc3C)oc2C)cc1 (stereo unspecified)
inactive: growth inhibition [1] -3.65% | growth inhibition [2] 10.4% | viability increase [3] -0.34% | viability [4] 96.7% | viability [5] 101% | inhibition [6] 0.275% | RAM network inhibition [7] 1.98%

COc1cccc(NC=C2C(=O)OC3(CCCCC3)OC2=O)c1
inactive: growth inhibition [1] -8.74% | growth inhibition [2] 5.97% | viability increase [3] -1.85% | viability [4] 95.1% | viability [5] 104% | inhibition [6] 2.04% | RAM network inhibition [7] 5.16%

CCOC(=O)NC(C(F)(F)F)(C(F)(F)F)P(=O)(c1ccccc1)c1ccccc1
inactive: growth inhibition [1] -6.98% | growth inhibition [2] 4.49% | viability increase [3] -0.51% | viability [4] 95% | viability [5] 91.7% | inhibition [6] 0.93% | RAM network inhibition [7] 4.13%

COc1ccc(C2CC(=O)N3CN(c4ccc(C)c(Cl)c4)CSC3=C2C#N)cc1OC (stereo unspecified)
inactive: growth inhibition [1] 2.02% | growth inhibition [2] 21.1% | viability increase [3] -4.27% | viability [4] 85.7% | viability [5] 93.6% | inhibition [6] 0.435% | RAM network inhibition [7] -1.09%

COc1ccc(C(=O)NCCn2ccc3ccccc32)cc1OC
inactive: growth inhibition [1] -9.53% | growth inhibition [2] -16.1% | viability increase [3] -3.48% | viability [4] 99.7% | viability [5] 81.9% | inhibition [6] 1.91% | RAM network inhibition [7] 2.68%

COc1ccc(N2CCN(C(=O)C(Cc3ccccc3)n3cccc3)CC2)cc1 (stereo unspecified)
inactive: growth inhibition [1] -14.4% | growth inhibition [2] -6.94% | viability increase [3] -2.94% | viability [4] 84.9% | viability [5] 82.6% | inhibition [6] 1.7% | RAM network inhibition [7] 6.88%

O=C(CCS(=O)(=O)c1cccc2nonc12)NCCc1ccccc1Cl
inactive: growth inhibition [1] -1.5% | growth inhibition [2] -9.76% | viability increase [3] -5.15% | viability [4] 91.2% | viability [5] 82.9% | inhibition [6] 1.33% | RAM network inhibition [7] 4.14%

COc1cccc(C2=NOC(C(=O)N3CCN(C(=O)c4ccco4)CC3)C2)c1 (stereo unspecified)
inactive: growth inhibition [1] 5% | growth inhibition [2] -4.4% | viability increase [3] -2.95% | viability [4] 95.6% | viability [5] 95.2% | inhibition [6] -0.3% | RAM network inhibition [7] 0.01%

COc1ccc(S(=O)(=O)NCc2cn3c(C)csc3n2)cc1F
inactive: growth inhibition [1] -21% | growth inhibition [2] -8.7% | viability increase [3] 0.05% | viability [4] 94.1% | viability [5] 93.3% | inhibition [6] 0.86% | RAM network inhibition [7] -0.48%

CC1CN(c2cc(=O)n(Cc3ccc(F)cc3)c(=O)[nH]2)CC(C)O1 (stereo unspecified)
inactive: growth inhibition [1] 5.64% | growth inhibition [2] -6.42% | viability increase [3] 0.06% | viability [4] 99.4% | viability [5] 105% | inhibition [6] 1.31% | RAM network inhibition [7] -0.24%

CCOC(=O)CCn1cc(F)c(=O)n(Cc2ccccc2)c1=O
inactive: growth inhibition [1] 3.69% | growth inhibition [2] 2.14% | viability increase [3] -0.3% | viability [4] 105% | viability [5] 96.1% | inhibition [6] 0.42% | RAM network inhibition [7] 1.43%

COc1ccccc1NC(=O)CCNC(=O)Cn1ccc2ccccc2c1=O
inactive: growth inhibition [1] -12.7% | growth inhibition [2] -11.8% | viability increase [3] -1.84% | viability [4] 96.6% | viability [5] 93.3% | inhibition [6] 0.74% | RAM network inhibition [7] 3.6%

COc1ccc(CC(NC(=O)c2ccccc2)C(=O)NCC(=O)O)cc1 (stereo unspecified)
inactive: growth inhibition [1] -3.04% | growth inhibition [2] -2.91% | viability increase [3] -0.14% | viability [4] 95.2% | viability [5] 101% | inhibition [6] 1.44% | RAM network inhibition [7] -0.37%

CC1=C(C(=O)OC2CCCCCCC2)C(c2cccc(O)c2)NC(=O)N1 (stereo unspecified)
inactive: growth inhibition [1] -1.81% | growth inhibition [2] 0.17% | viability increase [3] 4.53% | viability [4] 65.2% | viability [5] 65.6% | inhibition [6] 0.63% | RAM network inhibition [7] 0.89%

COc1ccc(NC(=O)CSc2nnc(-c3ccccn3)n2N)cc1
inactive: growth inhibition [1] -5.41% | growth inhibition [2] 13.7% | viability increase [3] -0.74% | viability [4] 101% | viability [5] 97.3% | inhibition [6] 0.535% | RAM network inhibition [7] 4.82%

COC(=O)C1(C)NC(=O)c2ccccc2N1 (stereo unspecified)
inactive: growth inhibition [1] -6.57% | growth inhibition [2] -7.71% | viability increase [3] -0.86% | viability [4] 102% | viability [5] 99.2% | inhibition [6] 0.47% | RAM network inhibition [7] 5.23%

COc1ccc(Cl)cc1NC(=O)CSc1nnc(Cn2c(=O)sc3ccccc32)n1C
inactive: growth inhibition [1] -8.82% | growth inhibition [2] -14.1% | viability increase [3] -2.64% | viability [4] 96.6% | viability [5] 95.6% | inhibition [6] 4.87% | RAM network inhibition [7] 7.45%
